Screening data (PubChem BioAssay)
m5-HT2A agonist: activates the mouse 5-HT2A serotonin receptor. P35363. CHO-K1 mHTR2A beta-arrestin complementation, luminescence; percent of 30 µM serotonin response. activation, % at 7.6 µM. hit rate 0.66% among 360,000. AID 624169;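 active means activation above a run cutoff, the mean activation of all tested compounds plus 3 SD, cut at about 14% in these data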;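 further: 0% = plate median of compound wells and 100% = 30 µM serotonin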
sPLA2-III inh: Inhibits HGIII-sPLA2 liposome hydrolysis, primary screen | hit rate 0.56% among 370,000 | inhibition, % at 12.2 µM | QFRET BODIPY PC-A2 liposome hydrolysis, fluorescence;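 active means inhibition above mean plus 3 SD of compounds lying within the high and low control bounds, cut at about 19% in these data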;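 further: 0% = median of test compound wells and 100% = no enzyme DMSO wells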
Target sequence (Q9NZ20 whole entry, looked up): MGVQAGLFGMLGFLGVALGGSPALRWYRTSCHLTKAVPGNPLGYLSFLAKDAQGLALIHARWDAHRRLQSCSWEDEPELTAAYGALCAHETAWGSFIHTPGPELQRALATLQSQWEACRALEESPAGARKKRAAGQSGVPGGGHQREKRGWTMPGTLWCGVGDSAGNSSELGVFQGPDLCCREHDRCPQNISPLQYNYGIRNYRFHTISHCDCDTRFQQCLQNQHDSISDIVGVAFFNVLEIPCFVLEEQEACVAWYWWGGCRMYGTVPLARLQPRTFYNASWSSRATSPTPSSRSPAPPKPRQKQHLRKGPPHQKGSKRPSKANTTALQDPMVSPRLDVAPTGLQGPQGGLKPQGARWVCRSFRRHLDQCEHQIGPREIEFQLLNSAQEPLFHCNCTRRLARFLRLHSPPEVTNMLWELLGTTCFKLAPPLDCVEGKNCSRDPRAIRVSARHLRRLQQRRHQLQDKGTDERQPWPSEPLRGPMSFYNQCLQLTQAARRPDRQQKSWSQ
M18AAP inhibitor: blocks P. falciparum M18 aspartyl aminopeptidase. recombinant PfM18AAP, H-Glu-NHMec fluorogenic cleavage. inhibition, % at 7.35 µM. hit rate 1.2% among 290,000. AID 1822;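 active means inhibition above the campaign mean inhibition over all tested compounds plus 3 SD, cut at about 28% in these data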;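 further: 0% = plate median of test compound wells and 100% = 2 mM ZnCl2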
CendR NRP1 mod: NRP-1/CendR interaction modulation; FAM-RPARPAR peptide binding to NRP-1, fluorescence polarization; inhibition, % at 25 µM; hit rate 0.85% among 360,000; AID 602438;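 active means inhibition or corrected inhibition above about 18%, plus a signal ratio from 0.5 to 1.5, limit read from the data, passing the limit was not always enough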
Arrestin-AP2 inh: inhibitors of human beta-arrestin and AP2 interaction; hit rate 0.31% among 340,000; inhibition, % at 10 µM; AID 504490; FITC-arrestin peptide / GST-AP2 beads, flow cytometry; AP2 beta2 appendage carries R879A mutation;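 active means inhibition above a set limit, near 3 SD of compounds lacking own fluorescence, cut at about 54% in these data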;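 further: plate controls were DMSO wells for no effect and 5 µM unlabelled arrestin peptide for full effect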
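Assay system: GST-AP2 R879A bound to glutathione beads, E. coli-expressed; Medium: PBS with 0.05% Tween 20 and 0.1% BSA; Also added: fluorescein-tagged arrestin peptide at 50 nM final; Timing: 12 min plus 1 h, RT; Measured by: flow cytometry, FL1 (488/535 nm); Evaluation: percent drop in bead-associated FITC signal.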
Hep lipid drop: hepatic lipid droplet formation modulation; inhibition, % at 6.5 µM; AML12 mouse hepatocytes, oleate lipid droplets, BODIPY imaging; hit rate 0.4% among 240,000; AID 1656;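 active means lipid droplet intensity inhibited by at least 50%, with more than 500 cells counted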
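Assay system: AML12 hepatocytes (mouse) / Also added: 100 µM oleic acid challenge / Times: overnight treatment with compound plus oleate / Detection: high-content imaging of BODIPY-stained droplets and DAPI nuclei / Evaluation: % inhibition of lipid droplet signal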
MOR ag counter: activates human mu opioid receptor in HTR2A counterscreen; shares compounds with m5-HT2A agonist; U2OS OPRM1 beta-arrestin PathHunter, luminescence; DMSO 0%, DAMGO 9.3 µM 100%; activation, % at 9.3 µM; hit rate 5.3% among 2,300; AID 624380;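 active means mean activation above the mean of DMSO-only wells plus 3 SD, cut at about 0.5% in these data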
HTR2A ag conf: confirmation of mouse HTR2A serotonin receptor agonists. shares compounds with m5-HT2A agonist. CHO-K1 PathHunter beta-arrestin recruitment, luminescence; DMSO 0%, 30 µM serotonin 100%. activation, % at 7.6 µM. hit rate 19% among 2,300. AID 624381;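 active means mean activation across triplicates above the hit threshold derived in the original primary screen, cut at about 15% in these data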
* = called active by the depositor; · = no result given. Compounds with a hit are over-represented: about 3.3% of the library has one in this group of screens.

SMILES | m5-HT2A agonist | sPLA2-III inh | M18AAP inhibitor | CendR NRP1 mod | Arrestin-AP2 inh | Hep lipid drop | MOR ag counter | HTR2A ag conf
COC(=O)C[C@@H]1C[C@H]2c3cc(NC(=O)Nc4ccccc4F)ccc3O[C@H]2[C@@H](CO)O1 | · | 1 | · | · | · | · | · | ·
C=CCOC(=O)N[C@@H](c1cccc(OC)c1)[C@@H](C)/C=C/CC(=O)O | · | 5 | · | · | · | · | · | ·
CN(C)c1ccc(-c2ccnc3c2CC(C)(C(=O)NCc2ccco2)O3)cc1 (configuration not stated) | -2 | -1 | · | 0 | · | · | · | ·
Cn1cccc1C(=O)Nc1ccc(N2CCOCC2)cc1 | 15* | 6 | · | -4 | 19 | · | 0 | 2
CCn1c(=O)ccc2cc([N+](=O)[O-])ccc21 | 14* | -3 | 2 | 15 | -3 | -3 | -1 | 2
CCC1(CC)C(=O)NC(=S)N=C1N | 21* | 12 | · | 19 | -3 | · | 0 | 1
O=C(NCCc1cccc(C(F)(F)F)c1)C1CCC(=O)N(CCc2cccc(F)c2)C1 (configuration not stated) | 2 | 5 | 2 | 9 | -1 | -2 | · | ·
CC1(C)CC(=O)C=C(c2ccccc2-c2ccc3c(c2)OCO3)C1=O | · | 12 | · | · | · | · | · | ·
Cc1ccn2cc(C(=O)N3CCCC(Nc4ccc(F)cc4)C3)nc2c1 (configuration not stated) | 18* | 11 | -3 | 18 | 7 | -2 | -1 | 1
Cc1ccc(-c2nc(Nc3cccc(O)c3)c3ccccc3n2)cc1 | 2 | -43 | -4 | -1 | -12 | 7 | · | ·
O=C(C1CCC1)N1CCc2cc(S(=O)(=O)NCCN3CCN(c4ccccc4F)CC3)ccc21 | 15* | -19 | -2 | -3 | 10 | · | 0 | 54*
CN1C(=O)CC(N2CCN(c3ccc(Cl)c(Cl)c3)CC2)C1=O (configuration not stated) | 16* | 4 | -14 | -3 | 14 | -22 | 0 | 5
CC(=O)c1ccc(NC(=O)CN2CCOCC2)cc1 | -5 | -2 | 1 | 2 | 4 | -5 | · | ·
CC(=O)Nc1cccc(-c2nc3ccccc3[nH]2)c1 | -2 | -1 | -3 | 0 | -2 | -34 | · | ·
COc1ccc2ccccc2c1C=NNC(=O)CN1CCN(Cc2ccccc2)CC1 | · | -2 | · | · | · | · | · | ·
c1ccc(Cc2noc(CN3CCCC(CN4CCOCC4)C3)n2)cc1 (configuration not stated) | 15* | 0 | -6 | 3 | -4 | 1 | 0 | 0
Cc1nc2ccccn2c1C(=O)N/N=C/c1ccccc1[N+](=O)[O-] | 1 | 1 | -2 | 2 | 14 | · | · | ·
N#CC(c1ccc(F)cc1)c1ccc(C(=O)c2ccc(F)cc2)cc1 (configuration not stated) | 14* | 10 | 4 | 3 | -162 | 4 | 0 | -6
COc1ccccc1CN1CC(C(=O)NCc2cccc(Cl)c2)CCC1=O (configuration not stated) | -5 | -1 | -4 | 3 | 13 | -15 | · | ·
Cc1ccc(/C=N/c2sc3c(c2C#N)CCCCC3)o1 | 16* | 13 | 28 | -9 | -6 | · | 0 | 16*
Cc1cc(NC(=O)c2cccc(S(=O)(=O)N3CCCCC3)c2)no1 | 18* | -1 | -14 | 4 | 18 | 4 | 0 | -1
COc1ccc(N(C)C(=O)c2ccc(NC(=O)CCS(=O)(=O)c3cccs3)cc2)cc1 | 15* | -8 | 4 | 7 | -4 | -5 | -1 | -1
COc1ccc(CN2CCN(Cc3ccccc3F)CC2)c(OC)c1 | -2 | 16 | -2 | -6 | -17 | -2 | · | ·
O=C(C=Cc1ccc2c(c1)OCO2)C1CC1 | 5 | 0 | · | -2 | · | · | · | ·
COc1cc2c(cc1OC)-c1cc(Nc3ccccc3C)nc(=O)n1CC2 | 18* | 5 | 5 | 2 | -9 | -1 | 0 | 0
SMILES | m5-HT2A agonist | sPLA2-III inh | M18AAP inhibitor | CendR NRP1 mod | Arrestin-AP2 inh | Hep lipid drop | MOR ag counter | HTR2A ag conf
CCN1C(=O)[C@H]2[C@@H](c3ccc(C)cc3)N[C@]3(CCCN(Cc4cccn4C)C3=O)[C@H]2C1=O | 21* | 1 | · | -6 | · | · | -1 | -2
Cc1cccc(-n2ncc3c2CCCC3NC(=O)C2(C(N)=O)CC2)c1C (configuration not stated) | 15* | 7 | -8 | 0 | 25 | -25 | 0 | 0
CC(C)c1cc(C(=O)Nc2cc(Br)ccc2O)no1 | 17* | -6 | 17 | -3 | 2 | -4 | 0.7* | 2
CCCCC(=O)Nc1ccc(Cl)cc1F | 17* | 3 | · | -7 | · | · | 0 | 2
Cc1ccc2nccc(C(=O)N3CCCC(Nc4ccc(F)cc4)C3)c2c1 (configuration not stated) | 18* | -4 | 0 | 22* | 9 | -21 | -1 | -2
O=C(NNC(=O)c1cccs1)c1ccccc1 | -3 | 2 | -3 | 6 | 1 | -3 | · | ·
O=C(CCc1ccccn1)NC1CCCc2c1cnn2-c1ccc(F)cc1F (configuration not stated) | -1 | -6 | 4 | 4 | 2 | -34 | · | ·
Cc1ccc(C)c(NC(=O)Nc2ccc3c(c2)OCO3)c1 | -5 | 7 | 6 | -16 | -8 | -19 | · | ·
NC(=S)N/N=C/c1coc2ccc(Br)cc2c1=O | 7 | -10 | 6 | -28 | 27 | -17 | · | ·
CC(=O)c1ccc(OC(C)C)c(CSC(=N)N)c1 | -6 | 8 | -4 | 13 | 13 | -1 | · | ·
COc1ccc(CNC(=S)N2CCN(Cc3ccccc3)CC2)cc1 | 19* | 6 | 0 | 20 | -7 | 4 | 0 | 9
O=C(O)CCCN1C(=O)/C(=C/C=C/c2ccco2)SC1=S | -3 | -13 | 26 | -141 | 9 | 2 | · | ·
Cc1ccsc1C(=O)N1CCCC(C)(C(=O)O)C1 (configuration not stated) | 15* | -6 | · | 17 | · | · | 0 | -2
CC(C)c1nc(CNC(=O)CC2C(=O)NCCN2Cc2ccccc2)cs1 (configuration not stated) | 3 | -6 | · | -6 | · | · | · | ·
CC(C)NC(=O)N(C)C[C@H]1Oc2cc(C#Cc3ccc(F)cc3)ccc2S(=O)(=O)N([C@H](C)CO)C[C@H]1C | 41* | -17 | · | 5 | · | · | -1 | 24*
CCCCN(C(=O)c1cccc2c(=O)c(C)c(-c3ccccc3)oc12)c1ccccc1 | 38* | -11 | -1 | 0 | 5 | -55 | 0 | 10
COC(=O)[C@]1(Cc2ccccc2)NC=C(C(=O)c2ccccc2)[C@@H]1c1cccs1 | · | -36 | · | · | · | · | · | ·
